In the library only some 1.9% were active in any assay of this set; here they are far more common.
CSN deneddyl inh – CSN deneddylation inhibition; Q92905; Purified CSN, SCF-Nedd8-OG deneddylation, fluorescence polarization; inhibition, % at 12.5 µM; 0.38% of 360,000 active;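 active = pattern-corrected inhibition above about 35%, with an unprinted fluorescence ratio check between 0.5 and 1.5, limit read from the data, passing the limit was not always enough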;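 also: 0% = enzyme with substrate and 100% = substrate without enzyme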
Target sequence (Q92905 whole entry, looked up, one chain of several): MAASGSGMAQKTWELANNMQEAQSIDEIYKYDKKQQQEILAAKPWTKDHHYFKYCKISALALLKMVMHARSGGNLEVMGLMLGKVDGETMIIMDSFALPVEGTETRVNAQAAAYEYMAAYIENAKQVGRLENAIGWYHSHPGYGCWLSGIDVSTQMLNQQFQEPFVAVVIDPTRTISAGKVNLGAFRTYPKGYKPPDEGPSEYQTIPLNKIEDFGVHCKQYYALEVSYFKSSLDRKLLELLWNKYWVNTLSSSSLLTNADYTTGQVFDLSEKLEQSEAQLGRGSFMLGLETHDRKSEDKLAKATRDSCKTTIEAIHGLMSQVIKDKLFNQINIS
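Assay system: HEK293T-derived human Csn5 enzyme; quantity: 0.24 nM enzyme; medium: Tris/NaCl/DTT buffer, pH 7.5; also added: substrate SCFSkp2-Nedd8OG, 10 nM; doses: 12.5 µM compound; schedule: 90 min reaction at room temperature; signal: FP; read-out: % inhibition of substrate cleavage by Csn5; benchmarks: substrate-only high control, full reaction low control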
SUMO1-SIM PPI – SUMO1-SIM interaction modulation; P63165; inhibition, % at 20 µM; 0.33% of 360,000 active; SUMO1 binding to a labelled peptide, TR-FRET, 1 h; in the data active = inhibition above about 37%
Target sequence (P63165 whole entry, looked up): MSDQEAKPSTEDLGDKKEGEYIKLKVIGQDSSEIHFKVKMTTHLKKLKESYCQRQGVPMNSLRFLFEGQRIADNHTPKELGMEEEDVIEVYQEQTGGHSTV
Scp-1 inhibitor – blocks human Scp-1 phosphatase activity. inhibition, % at 20 µM. Recombinant Scp1, phosphopeptide, malachite green phosphate absorbance. 0.88% of 340,000 active. Q9GZU7;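 active = inhibition above about 50% at 20 µM, limit read from the data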;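 also: plate controls were DMSO wells with enzyme for no effect and wells lacking enzyme for full effect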
Target sequence (Q9GZU7 76-261 limits assumed): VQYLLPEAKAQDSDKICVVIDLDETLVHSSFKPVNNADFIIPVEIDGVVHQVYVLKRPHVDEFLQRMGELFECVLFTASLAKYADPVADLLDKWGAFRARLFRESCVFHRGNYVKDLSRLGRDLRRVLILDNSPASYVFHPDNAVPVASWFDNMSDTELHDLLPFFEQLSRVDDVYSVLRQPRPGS
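Assay system: SCP-1 catalytic fragment, aa 76-261 | Buffer or medium: Tris acetate buffer pH 5.5 with MgCl2 and Tween-20 | Compound: One concentration, 20 µM, with 1.0% DMSO | Also added: Phospho 17-mer peptide substrate | Signal: Absorbance at 630 nm | Incubation: 45 min enzyme reaction at room temperature | Measure: % inhibition of SCP-1 phosphate liberation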
DNMT1 inh – blocks human DNA methyltransferase DNMT1; DNMT1 molecular beacon, Hinp1I cleavage, fluorescence; inhibition (reported as % activation of signal), % at 10 µM; P26358; AID 588458; 0.83% of 360,000 active; in the data active = inhibition above about 50%
LMPTP inh – blocks human LMPTP phosphatase; P24666; recombinant LMPTP-A, OMFP fluorogenic substrate, fluorescence intensity; inhibition, % at 20 µM; 0.22% of 360,000 active; AID 651560;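 active = compounds that cut the enzyme signal by at least half of the control window in the single-dose screen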;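 also: plate controls were DMSO wells with enzyme plus substrate for no effect and substrate without enzyme for full effect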
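Test system: LMPTP-A phosphatase enzyme; input: 0.625 nM LMPTP-A final; reagent: OMFP substrate, 400 µM final; compound dosing: 20 µM single dose, 3% DMSO; incubation: 50 min dark incubation at room temperature; measured by: endpoint fluorescence intensity from OMFP dephosphorylation; measure: % inhibition relative to no-enzyme and uninhibited control wells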
STEP block – blocks human striatal-enriched tyrosine phosphatase; P54829; recombinant STEP, OMFP fluorogenic substrate, fluorescence; inhibition, % at 20 µM; 0.25% of 360,000 active;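 active = inhibition at 20 µM, scaled per plate between control wells, above about 37%, limit read from the data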;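 also: 0% = DMSO with enzyme and substrate and 100% = substrate only without enzyme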
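medium = Bis-Tris buffer pH 6.0, 2.5 mM DTT, 0.005% Tween 20 | test system = STEP (striatal-enriched tyrosine phosphatase) enzyme, cell-free | measure = normalized % inhibition | compound dosing = 20 µM, 1% DMSO | also added = 25 µM OMFP | schedule = reaction 20 min, ambient temperature | measured by = fluorescence read at 480 nm ex / 540 nm em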
Beacon interf DR – beacon fluorescence artifact, dose response counter-screen; shares compounds with DNMT1 inh; molecular beacon fluorescence, spectral interference counter-screen; IC50, µM; 200 tested, under 10 active; AID 602382; call rule not given here
DNMT1 inh conf – DNMT1 inhibition confirmation, single concentration; shares compounds with DNMT1 inh; DNMT1 molecular beacon HinP1I cleavage, fluorescence; inhibition, % at 10 µM; 8% of 2,300 active;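 active = average inhibition of at least 30% in the single-concentration confirmation test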
Beacon interf – beacon fluorescence artifact counter-screen; shares compounds with DNMT1 inh; DNMT1 molecular beacon spectral interference counterscreen, fluorescence 485/520; activation (fluorescence interference), % at 10 µM; 1% of 2,300 active; AID 602387;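 active = activation of at least 30% at 10 µM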;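 also: DNMT1 catalytic domain with a HinP1I cleavage step and a FAM/dabcyl DNA beacon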
Starred values were filed as active, the others as inactive.

What do the screens show for `CCCCN(C(=O)c1c(C)noc1C)c1c(N)n(CCC)c(=O)[nH]c1=O`?
CSN deneddyl inh: 11; SUMO1-SIM PPI: -1; Scp-1 inhibitor: 3; DNMT1 inh: 7; LMPTP inh: -2; STEP block: -4

Results for Cc1cc2cc(CNC(=S)NC3CCCCC3)ccc2n1C ?
CSN deneddyl inh: 11; SUMO1-SIM PPI: -7; Scp-1 inhibitor: 4; DNMT1 inh: 63*; LMPTP inh: 5; STEP block: 3; DNMT1 inh conf: 6; Beacon interf: 6

What do the screens show for `COCCCn1c(SCC(=O)Nc2ccc(NC(C)=O)cc2)nc2sc3c(c2c1=O)CCC3`?
CSN deneddyl inh: 3; SUMO1-SIM PPI: -2; Scp-1 inhibitor: -1; DNMT1 inh: 8; LMPTP inh: 0; STEP block: 0

Results for Cc1nn(CCO)c2nc(-c3cccs3)cc(C(F)(F)F)c12 ?
CSN deneddyl inh: 0; SUMO1-SIM PPI: -10; Scp-1 inhibitor: 2; DNMT1 inh: 60*; LMPTP inh: 0; STEP block: -1; DNMT1 inh conf: 3; Beacon interf: 5

What do the screens show for `Cn1nnnc1SCC(=O)N(C1CCCCC1)C1CCS(=O)(=O)C1` (stereo not drawn)?
CSN deneddyl inh: -4; SUMO1-SIM PPI: 3; Scp-1 inhibitor: -5; DNMT1 inh: 2; LMPTP inh: -1; STEP block: -4

How did CC1C(O)=C(c2ccccc2)P(=O)(Cc2ccccc2)C1C (stereo not drawn) do in these assays?
CSN deneddyl inh: -1; SUMO1-SIM PPI: 7; LMPTP inh: -2

Results for CCOc1ccc(N(CC(=O)Nc2ccc(C)cc2C)S(C)(=O)=O)cc1 ?
CSN deneddyl inh: 3; SUMO1-SIM PPI: -3; Scp-1 inhibitor: 0; DNMT1 inh: 71*; LMPTP inh: -2; STEP block: -1; DNMT1 inh conf: -2; Beacon interf: 0

How did COc1ccc(Br)cc1/C=N/n1nnnc1N do in these assays?
CSN deneddyl inh: 3; SUMO1-SIM PPI: -22; Scp-1 inhibitor: -7; DNMT1 inh: 53*; LMPTP inh: -1; STEP block: 1; DNMT1 inh conf: 0; Beacon interf: 20

Results for Nc1c(C(=O)NCc2ccccc2)nnn1Cc1ccc(F)cc1 ?
CSN deneddyl inh: 5; SUMO1-SIM PPI: 4; Scp-1 inhibitor: -16; DNMT1 inh: 50*; LMPTP inh: 1; STEP block: 4; DNMT1 inh conf: 4; Beacon interf: 6

How did O=C1CCCN1CCCNC(=S)Nc1ccc(Cl)cc1Cl do in these assays?
CSN deneddyl inh: -3; SUMO1-SIM PPI: 5; Scp-1 inhibitor: -5; DNMT1 inh: 1; LMPTP inh: -1; STEP block: 0

Results for Cc1[nH][nH]c(=O)c1C(c1ccc(-c2ccccc2C(=O)O)o1)c1c(C)[nH][nH]c1=O ?
CSN deneddyl inh: 9; SUMO1-SIM PPI: 8; Scp-1 inhibitor: 42; DNMT1 inh: 75*; LMPTP inh: 2; STEP block: 11; DNMT1 inh conf: -2; Beacon interf: -2

Results for COc1cccc(N/C=C/C(=O)c2ccc(OC)c(OC)c2)c1 ?
CSN deneddyl inh: 1; SUMO1-SIM PPI: -26; Scp-1 inhibitor: 4; DNMT1 inh: -1; LMPTP inh: 3; STEP block: 7

How did O=C(COc1ccccc1Cl)Nc1ccc(S(=O)(=O)Nc2ccccn2)cc1 do in these assays?
CSN deneddyl inh: 2; SUMO1-SIM PPI: 4; Scp-1 inhibitor: 2; DNMT1 inh: 2; LMPTP inh: 1; STEP block: 0

Results for O=C(N/N=C/c1ccncc1)c1ccncc1 ?
CSN deneddyl inh: -2; SUMO1-SIM PPI: -3; Scp-1 inhibitor: -7; DNMT1 inh: -1; LMPTP inh: -1; STEP block: -2

How did COc1ccc(NS(=O)(=O)c2cccc(C(=O)NNC(=O)c3cncc(Br)c3)c2)cc1 do in these assays?
CSN deneddyl inh: 1; SUMO1-SIM PPI: 9; Scp-1 inhibitor: -1; DNMT1 inh: -1; LMPTP inh: -1; STEP block: 4

How did Cc1ccc(Cc2cnc(NC(=O)/C(C#N)=C/c3ccc(-c4ccc([N+](=O)[O-])cc4)o3)s2)cc1 do in these assays?
CSN deneddyl inh: -2; SUMO1-SIM PPI: -17; Scp-1 inhibitor: -5; DNMT1 inh: 52*; LMPTP inh: 3; STEP block: 6; DNMT1 inh conf: 1; Beacon interf: 6

Results for Nc1ccc(N(c2ccccc2)c2ccc(N)cc2)cc1 ?
CSN deneddyl inh: 0; SUMO1-SIM PPI: -15; Scp-1 inhibitor: 10; DNMT1 inh: 62*; LMPTP inh: 5; STEP block: 5; DNMT1 inh conf: -1; Beacon interf: 0

Results for CCOc1cc2[nH]c(=S)n(CCC(=O)NCc3ccc(OC)cc3)c(=O)c2cc1OCC ?
CSN deneddyl inh: 2; SUMO1-SIM PPI: 6; Scp-1 inhibitor: -7; DNMT1 inh: 59*; LMPTP inh: 1; STEP block: 4; DNMT1 inh conf: -3; Beacon interf: -10

How did CCCCN1C(=O)C(CC(=O)NCc2cccc3ccccc23)CC(C(=O)N2CCCCCC2)=C1C (stereo not drawn) do in these assays?
CSN deneddyl inh: -4; SUMO1-SIM PPI: 1; LMPTP inh: 0

What do the screens show for `O=C(CSc1nnnn1-c1cccc(O)c1)NC1CC1`?
CSN deneddyl inh: 2; SUMO1-SIM PPI: 1; Scp-1 inhibitor: -2; DNMT1 inh: 0; LMPTP inh: -1; STEP block: -1

Results for COc1ccc(Cl)cc1NC(=O)C1CCN(C(=O)Nc2ccccc2)CC1 ?
CSN deneddyl inh: -3; SUMO1-SIM PPI: 3; Scp-1 inhibitor: -9; DNMT1 inh: -12; LMPTP inh: 0; STEP block: -1

How did O=C(O)C1Nc2c(Cl)cc(Cl)c(Cl)c2C2C=CCC12 (stereo not drawn) do in these assays?
CSN deneddyl inh: 43; SUMO1-SIM PPI: 63*; Scp-1 inhibitor: 63*; DNMT1 inh: 83*; LMPTP inh: 70*; STEP block: 12; Beacon interf DR: >99; DNMT1 inh conf: 85*; Beacon interf: 0

Screens from PubChem.
